Measurements reported in ChEMBL document CHEMBL1128507, “Design and synthesis of potent retinoid X receptor selective ligands that induce apoptosis in leukemia cells” (J Med Chem, 1995).

Key:
[1] = target: T1, Retinoic acid receptor RXR-alpha (Homo sapiens, UniProt P19793); experiment: Ability to activate gene expression at Retinoic acid receptor RXR-alpha was evaluated in a cotransfection assay.
T1 sequence (P19793 whole entry): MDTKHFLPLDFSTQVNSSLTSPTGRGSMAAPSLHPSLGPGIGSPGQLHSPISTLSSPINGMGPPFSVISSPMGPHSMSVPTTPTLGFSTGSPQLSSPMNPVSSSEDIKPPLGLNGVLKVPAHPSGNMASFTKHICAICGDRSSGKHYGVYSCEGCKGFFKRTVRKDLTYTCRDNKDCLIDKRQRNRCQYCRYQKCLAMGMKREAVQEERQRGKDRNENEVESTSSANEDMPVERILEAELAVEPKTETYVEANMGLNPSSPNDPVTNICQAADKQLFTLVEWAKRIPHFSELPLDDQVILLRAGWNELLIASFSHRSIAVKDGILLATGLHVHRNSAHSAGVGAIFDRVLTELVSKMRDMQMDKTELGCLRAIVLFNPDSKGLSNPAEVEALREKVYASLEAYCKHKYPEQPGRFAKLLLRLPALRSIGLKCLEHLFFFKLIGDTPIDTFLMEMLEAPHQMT

[2] = target: T2, Retinoic acid receptor RXR-beta (Mus musculus, UniProt P28704); experiment: Ability to activate gene expression at Retinoic acid receptor RXR-beta was evaluated in a cotransfection assay.
T2 sequence (P28704 whole entry): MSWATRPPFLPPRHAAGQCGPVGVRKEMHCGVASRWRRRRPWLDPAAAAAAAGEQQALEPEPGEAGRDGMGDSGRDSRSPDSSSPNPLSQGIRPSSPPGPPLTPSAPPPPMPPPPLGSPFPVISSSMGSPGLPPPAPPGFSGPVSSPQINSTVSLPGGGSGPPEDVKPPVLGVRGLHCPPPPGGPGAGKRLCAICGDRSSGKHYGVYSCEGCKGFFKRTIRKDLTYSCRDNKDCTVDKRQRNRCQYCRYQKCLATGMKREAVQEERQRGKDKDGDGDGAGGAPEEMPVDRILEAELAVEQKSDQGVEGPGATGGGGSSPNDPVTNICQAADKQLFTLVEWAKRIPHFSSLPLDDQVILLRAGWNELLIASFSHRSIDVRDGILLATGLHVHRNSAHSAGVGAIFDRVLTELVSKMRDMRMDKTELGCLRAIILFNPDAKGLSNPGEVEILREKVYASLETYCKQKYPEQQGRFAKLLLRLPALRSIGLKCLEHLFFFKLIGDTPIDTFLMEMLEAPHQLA

[3] = target: T3, Retinoic acid receptor RXR-gamma (Mus musculus, UniProt P28705); experiment: Ability to activate gene expression at Retinoic acid receptor RXR-gamma was evaluated in a cotransfection assay.
T3 sequence (P28705 whole entry): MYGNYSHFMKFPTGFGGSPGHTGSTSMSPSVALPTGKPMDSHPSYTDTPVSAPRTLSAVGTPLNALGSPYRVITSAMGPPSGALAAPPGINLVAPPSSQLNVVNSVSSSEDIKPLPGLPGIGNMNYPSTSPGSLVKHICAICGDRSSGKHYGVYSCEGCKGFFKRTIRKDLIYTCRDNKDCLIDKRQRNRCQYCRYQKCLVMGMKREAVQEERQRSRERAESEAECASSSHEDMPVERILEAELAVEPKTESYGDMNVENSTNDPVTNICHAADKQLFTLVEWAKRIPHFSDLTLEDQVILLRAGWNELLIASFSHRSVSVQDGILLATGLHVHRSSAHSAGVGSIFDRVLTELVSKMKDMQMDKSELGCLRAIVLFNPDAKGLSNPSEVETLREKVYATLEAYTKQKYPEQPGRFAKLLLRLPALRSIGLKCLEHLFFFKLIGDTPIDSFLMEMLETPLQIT
Summary of the method: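 CV-1 cells cotransfected with the RXR-gamma receptor, using an automated 96-well format. Values are either one experiment in triplicate or the mean ± SEM of at least two experiments, each in triplicate.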

[4] = target: T1, Retinoic acid receptor RXR-alpha; experiment: Ability to bind directly to Retinoic acid receptor RXR-alpha was evaluated in a competitive binding assay.
[5] = target: T2, Retinoic acid receptor RXR-beta; experiment: Binding affinity to Retinoic acid receptor RXR-beta was determined in a competitive binding assay.
[6] = target: T3, Retinoic acid receptor RXR-gamma; experiment: Binding affinity to Retinoic acid receptor RXR-gamma was evaluated in a competitive binding assay.
Summary of the method: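 Receptor from baculovirus. Competition binding used [3H]-9-cis-RA as the radioligand for RXRs. Kd was calculated with the Cheng-Prussof equation. Values are mean ± SEM of about three experiments, or a single experiment in triplicate.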

Cc1cc2c(cc1C1(c3ccc(C(=O)O)cc3)CO1)C(C)(C)CCC2(C)C (configuration not stated)
EC50 [1]: 51 nM | EC50 [2]: 67 nM | EC50 [3]: 47 nM | Kd [4]: 670 nM | Kd [5]: 190 nM | Kd [6]: 547 nM

C=C(c1ccc(C(=O)O)cc1)c1cc2c(cc1C)C(C)(C)C(C)C2(C)C (configuration not stated)
EC50 [1]: 300 nM | EC50 [2]: 280 nM | EC50 [3]: 500 nM | Kd [4]: 176 nM | Kd [5]: 291 nM | Kd [6]: 283 nM

Cc1cc2c(cc1C(=O)c1cccc(C(=O)O)c1)C(C)(C)CCC2(C)C
EC50 [1]: > 10000 nM | EC50 [2]: > 10000 nM | EC50 [3]: > 10000 nM | Kd [4]: > 1000 nM | Kd [5]: > 1000 nM | Kd [6]: > 1000 nM

C=C(c1ccc(C(=O)O)cc1)c1cc2c(cc1C)C(C)(C)CCC2
EC50 [1]: 1200 nM | EC50 [2]: 770 nM | EC50 [3]: 600 nM | Kd [4]: 1160 nM | Kd [5]: 853 nM | Kd [6]: 1740 nM

C=C(c1ccc(C(=O)O)cc1)c1cc2c(cc1C)CCCC2(C)C
EC50 [1]: 2400 nM | EC50 [2]: 2400 nM | EC50 [3]: 2600 nM | Kd [4]: > 1000 nM | Kd [5]: > 1000 nM | Kd [6]: > 1000 nM

Cc1cc2c(cc1Cc1ccc(C(=O)O)cc1)C(C)(C)CCC2(C)C
EC50 [1]: 460 nM | EC50 [2]: 1200 nM | EC50 [3]: 440 nM | Kd [4]: > 1000 nM | Kd [5]: > 1000 nM | Kd [6]: > 1000 nM

Cc1cc2c(cc1C1(c3ccc(C(=O)O)cc3)CC1)C(C)(C)CCC2(C)C
EC50 [1]: 26 nM | EC50 [2]: 22 nM | EC50 [3]: 17 nM | Kd [4]: 46 nM | Kd [5]: 70 nM | Kd [6]: 25 nM

Cc1cc2c(cc1Oc1ccc(C(=O)O)cc1)C(C)(C)CCC2(C)C
EC50 [1]: 1000 nM | EC50 [2]: 1900 nM | EC50 [3]: 430 nM | Kd [4]: 520 nM | Kd [5]: 770 nM | Kd [6]: 450 nM

CC(C)=C(c1ccc(C(=O)O)cc1)c1cc2c(cc1C)C(C)(C)CCC2(C)C
EC50 [1]: 300 nM | EC50 [2]: 130 nM | EC50 [3]: 240 nM | Kd [4]: 50 nM | Kd [5]: 160 nM | Kd [6]: 150 nM

Cc1cc2c(cc1C(=O)c1ccccc1C(=O)O)C(C)(C)CCC2(C)C
EC50 [1]: > 10000 nM | EC50 [2]: > 10000 nM | EC50 [3]: > 10000 nM | Kd [4]: > 1000 nM | Kd [5]: > 1000 nM | Kd [6]: > 1000 nM

Cc1cc2c(cc1C(C)c1ccc(C(=O)O)cc1)C(C)(C)CCC2(C)C (configuration not stated)
EC50 [1]: 470 nM | EC50 [2]: 310 nM | EC50 [3]: 340 nM | Kd [4]: 110 nM | Kd [5]: 150 nM | Kd [6]: 200 nM

Cc1cc2c(cc1C(C)(C)c1ccc(C(=O)O)cc1)C(C)(C)CCC2(C)C
EC50 [1]: 650 nM | EC50 [2]: 1900 nM | EC50 [3]: 650 nM | Kd [4]: > 1000 nM | Kd [5]: > 1000 nM | Kd [6]: > 1000 nM
